Assay results: paper PMC3575599 (Cell reports, 2013)
“Also recorded” adds a separate entry of the source.

Assays:
mefs = assay: Proliferation of mefs with dox-inducible Chd5 or PHD-mutants; format: cell-based, mouse; details: for effect on mef proliferation: dox-induced (0.2 μg/ml dox) vs untreated
Summary of the method: (§1)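 Mouse Chd5 (wild-type or PHD point mutants) is introduced by retrovirus in a dox-inducible vector, with SK-N-AS cells stably expressing rtTA. Mefs are seeded at 5 × 10^4 cells per 6 cm dish and SK-N-AS at 2.5 × 10^4 cells. Cells grow in DMEM with 100 μg/ml hygromycin B and 0.5 μg/ml puromycin, ±0.2 μg/ml dox. Cells are counted over days in triplicate (Coulter counter or crystal violet); mean ± S.D., two-tailed t-test.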

[1] = test system: Chd5 target gene expression; assay: qRT-PCR of Chd5 target genes in mefs; format: cell-based, mouse; details: qRT-PCR normalized with actin, with (+) vs without (−) dox
[2] = test system: recombinant tandem PHDs of Chd5; assay: Biotinylated histone peptide pull-down with recombinant Chd5 PHDs; format: binding, mouse; details: biotinylated histone peptides; in vitro pull-down
H3K4me0 peptide = assay: Peptide pull-down with recombinant wild-type and mutant PHDs or individual PHDs; format: binding; details: biotinylated histone peptides; recombinant PHDs of Chd5
H3 peptide = format: binding; details: nuclear extracts from mefs; anti-Flag immunoblot
SK-N-AS cells [3] = assay: Proliferation of SK-N-AS cells with dox-inducible Chd5 or PHD-mutants; format: cell-based, human; details: for reduction of SK-N-AS proliferation: dox-induced; for effect on SK-N-AS proliferation: dox-induced (0.2 μg/ml dox) vs untreated
Summary of the method: as §1

SK-N-AS cells [4] = assay: Differentiation of SK-N-AS cells; format: cell-based, human; details: for cell morphology / differentiation: SK-N-AS, dox-inducible expression; for MAP2 expression: immunofluorescence, neuronal marker MAP2
unmodified H3 = format: binding; details: purified Chd5-PHDs or nuclear lysates expressing Flag-tagged Chd5; unmodified H3 peptides
SK-N-AS cells [5] = assay: Tumor growth of SK-N-AS cells injected subcutaneously into athymic nude mice; format: in vivo, human; details: SK-N-AS cells s.c., dox-diet
Summary of the method: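 SK-N-AS cells carry rtTA plus dox-inducible vector, wild-type or PHD-mutant Chd5. 1.6 × 10^6 cells mixed with Matrigel are injected s.c. into irradiated athymic nude mice. One cohort gets normal diet; the other gets dox diet from two days before injection onward. A blinded observer measures tumours. Read-outs are fold increase in tumour volume over 17 days (mean ± S.E.M.) and percentage change, dox-treated versus untreated.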

chromatin = assay: Chromatin fractions from cells expressing Flag-tagged Chd5; format: cell-based

Row | Molecule | effect on mef proliferation (mefs) | effect on Chd5 target gene expression in mefs [1] | binding to H3K4me0 peptide (pull-down) (H3K4me0 peptide) | cell morphology / differentiation (SK-N-AS cells [4]) | further results
1 | W384A: H3-binding-competent Chd5-PHD mutant | inhibited proliferation to an extent comparable to that of wild-type Chd5; also recorded: inhibit proliferation | inhibit expression of several Chd5-bound genes | – | – | –
2 | C432W: Chd5 mutant compromised for H3 binding | defective in their ability to inhibit proliferation | not able to inhibit expression of Chd5-bound loci | – | – | –
3 | D415A: Chd5 mutant compromised for H3 binding | defective in their ability to inhibit proliferation | – | – | – | –
4 | D346A/D434A: Chd5 double mutant, PHD1-D346A and PHD2-D434A | fail to do so | fail to do so | – | – | –
5 | G355A: Chd5 mutant compromised for H3 binding | defective in their ability to inhibit proliferation | not able to inhibit expression of Chd5-bound loci | – | – | –
6 | unmodified H3 (1–21) peptide: biotinylated histone H3 (1–21) peptide | – | – | – | – | binding to recombinant tandem PHDs of Chd5 (pull-down) [2]: bind
7 | D346A: Chd5-PHD1 single amino acid mutant; H3-binding-competent | inhibited proliferation to an extent comparable to that of wild-type Chd5; also recorded: inhibit proliferation | repress target gene expression; also recorded: inhibit expression of several Chd5-bound genes | binds the H3K4me0 peptide | intermediate differentiation phenotype | pull-down by H3 peptide of Flag-tagged Chd5 (H3 peptide): are pulled down by H3 peptide; effect on mef proliferation (mefs; listed as Chd5-PHD1-D346A): inhibits cellular proliferation; reduction of SK-N-AS proliferation (SK-N-AS cells [3]): about 17%; effect on SK-N-AS proliferation (SK-N-AS cells [3]): inhibited proliferation; effect on SK-N-AS proliferation (SK-N-AS cells [3]; listed as Chd5-PHD1-D346A): inhibits cellular proliferation; cell morphology / differentiation (SK-N-AS cells [4]; listed as Chd5-D346A): partially-differentiated morphology; relative efficiency of H3 binding (unmodified H3): bind H3 more efficiently than PHD1-D361A, PHD2-D434A, and PHD2-D415A
8 | PHD2: individual PHD of Chd5, PHD2 (408–465) (GGCEEEEDDHMEFCRVCKDGGELLCCDACPSSYHLHCLNPPLPEIPNGEWLCPRCTCP; PHD2; UniProt A2A8L1 408-465, looked up, fragment) | – | – | same binding preference for H3K4me0; also recorded: highest affinity | – | –
9 | wild-type Chd5: full-length mouse Chd5 (chromodomain helicase DNA-binding protein 5) | inhibited proliferation; also recorded: inhibits cellular proliferation | repress target gene expression | – | flat epithelial-like morphology; also recorded: differentiated cellular morphology | pull-down by H3 peptide of Flag-tagged Chd5 (H3 peptide): are pulled down by H3 peptide; inhibition of proliferation in mefs (mefs; dox-induced, see Figure 3A): 54%; effect on Chd5 target gene expression in mefs ([1]; listed as Chd5): inhibits expression of the oncogenic PcG protein Bmi1; reduction of SK-N-AS proliferation (SK-N-AS cells [3]): about 17%; effect on SK-N-AS proliferation (SK-N-AS cells [3]): inhibited proliferation; also recorded: inhibits cellular proliferation; MAP2 expression (SK-N-AS cells [4]): increased expression; also recorded: increase in MAP2 expression; effect on tumor growth (SK-N-AS cells [5]): reduces tumorigenesis in vivo much more efficiently; association with chromatin (chromatin): associated with chromatin
10 | D361A: Chd5-PHD1 single amino acid mutant compromised for H3 binding | defective in their ability to inhibit proliferation | fail to do so; also recorded: not able to inhibit expression of Chd5-bound loci | compromised binding | classic stem-like neuroblastoma morphology with proliferative foci | effect on mef proliferation (mefs; listed as Chd5-PHD1-D361A): fail to do so; effect on SK-N-AS proliferation (SK-N-AS cells [3]): no such effects are observed; MAP2 expression (SK-N-AS cells [4]): lower expression; effect on tumor growth (SK-N-AS cells [5]): failed to reduce tumor growth
11 | PHD1: individual PHD of Chd5, PHD1 (345–403) (QDYCEVCQQGGEIILCDTCPRAYHLVCLDPELEKAPEGKWSCPHCEKEGIQWEPKDDDE; PHD1; UniProt A2A8L1 345-403, looked up, fragment) | – | – | same binding preference for H3K4me0 | – | –
12 | C[C@H]1c2cccc(O)c2C(=O)C2=C(O)[C@]3(O)C(=O)C(C(N)=O)=C(O)[C@@H](N(C)C)[C@@H]3[C@@H](O)[C@@H]21 [doxycycline, reference compound] | no significant effect | – | – | – | –
13 | D434A: Chd5-PHD2 single amino acid mutant compromised for H3 binding | defective in their ability to inhibit proliferation | fail to do so; also recorded: not able to inhibit expression of Chd5-bound loci | compromised binding | classic stem-like neuroblastoma morphology with proliferative foci | effect on mef proliferation (mefs; listed as Chd5-PHD2-D434A): fail to do so; MAP2 expression (SK-N-AS cells [4]): lower expression; effect on tumor growth (SK-N-AS cells [5]): failed to reduce tumor growth
